Measured values from paper PMC11474258 (RSC Advances, 2024).
≈ marks a conversion by molar mass, not a printed value.

Experiments:
[1] = Spectral titration of phenol with guanidine HCl; conditions: calculated from the binding isotherm of phenol with guanidine HCl
[2] = Solubility of curcumin; assay type: physicochemical; conditions: in the presence of FAM-Y4R4; absorption peak at 425 nm, curcumin standard curve
[3] = UV-vis titration of curcumin with phenol; assay type: binding; conditions: isotherm at 430 nm, 1:1 model, non-linear regression
Method in brief: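 Curcumin was spectroscopically titrated with phenol, which stands in for the tyrosine side chain. The binding isotherm was plotted from absorbance at 430 nm. Ka was fitted by nonlinear regression to a one-host-to-one-guest binding model.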

[4] = cited from earlier work
[5] = Overall binding constant of curcumin; conditions: average of fluorescence (tyrosine) and UV-vis (phenol) titration
[6] = concentrations up to 5 mM; cited from earlier work
[7] = system: A549 cells; test: MTT cell viability assay; assay type: cell-based; conditions: 18 h, triplicates, CX4 alone up to 200 μM
Method in brief: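 A549 cells were grown in DMEM/F12 with 10% heat-inactivated FBS and 1% penicillin/streptomycin at 37 °C, 5% CO2. They were seeded at 1×10^4 cells/well and exposed in triplicate for 18 h to a range of test compound concentrations, alone or complexed with peptide. CX4 was at most 4 mM in complexes. MTT absorbance was read at 570 nm and reported as mean ± standard error, with Tukey test (P < 0.05).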

Cl.N=C(N)N [guanidine HCl]
binding energy [1]: 8.13 kcal/mol

COc1cc(/C=C/C(=O)CC(=O)/C=C/c2ccc(O)c(OC)c2)ccc1O [curcumin]
solubility of curcumin when bound to the tyrosines of FAM-Y4R4 [2]: 0.4 µM
Ka of curcumin to phenol [3]: 4.6e+06 M⁻¹
solubility in water [4]: 0.03 µM (≈ 0.0111 µg/mL)
overall binding constant Ka (average of the two values) [5]: 2.38e+06 M⁻¹

O=S(=O)(O)c1cc2c(O)c(c1)Cc1cc(S(=O)(=O)O)cc(c1O)Cc1cc(S(=O)(=O)O)cc(c1O)Cc1cc(S(=O)(=O)O)cc(c1O)C2 [CX4, p-sulfonatocalix[4]arene]
hemolytic toxicity [6]: no hemolytic toxicity
maximum decrease in cell viability [7]: ≤ 22%
